According to ChEMBL document CHEMBL1135669, “Improving the oral efficacy of CNS drug candidates: discovery of highly orally efficacious piperidinyl piperidine M2 muscarinic receptor antagonists” (J Med Chem, 2002):
Active and inactive are the calls of the source.

What was measured:
[1] = molecular target: T1, Muscarinic acetylcholine receptor M2 (Homo sapiens, UniProt P08172); experiment: Binding affinity for human Muscarinic acetylcholine receptor M2
T1 sequence (P08172 whole entry): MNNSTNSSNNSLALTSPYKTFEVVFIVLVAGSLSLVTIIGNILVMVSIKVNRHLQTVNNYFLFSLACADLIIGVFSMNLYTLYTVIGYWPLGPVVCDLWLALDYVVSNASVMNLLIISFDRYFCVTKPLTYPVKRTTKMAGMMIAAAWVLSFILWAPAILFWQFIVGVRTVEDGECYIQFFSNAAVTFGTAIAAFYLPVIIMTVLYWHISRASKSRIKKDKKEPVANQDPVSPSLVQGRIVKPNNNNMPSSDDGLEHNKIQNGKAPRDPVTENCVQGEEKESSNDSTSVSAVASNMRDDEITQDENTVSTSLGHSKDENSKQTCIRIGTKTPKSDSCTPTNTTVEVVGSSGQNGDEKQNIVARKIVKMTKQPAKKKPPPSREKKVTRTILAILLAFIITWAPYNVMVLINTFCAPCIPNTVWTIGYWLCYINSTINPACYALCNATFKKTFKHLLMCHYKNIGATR

[2] = species on record: Homo sapiens; experiment: Percent of Parent compound remaining after 20 min incubation with human liver microsomes (Human microsomal stability); format: functional
Procedure, shortened: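 Compounds at 10 μg/mL were incubated with human liver microsomes for 20 min. Metabolic stability is reported as % parent compound remaining.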

[3] = test system: Rattus norvegicus; experiment: ACh released compared with baseline (100%) in rat striatum after peroral administration (0-2 h,10 mg/kg, 20% HPbetaCD) using microdialysis assay; format: functional
Procedure, shortened: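 Rat striatal microdialysis: single oral dose of 10 mg/kg in 20% HPβCD vehicle. ACh in dialysate collected from 0 to 2 h, expressed as % of preinjection baseline (baseline = 100%). ACh release is measured in the presence of neostigmine. Stimulation over baseline was judged by Duncan's Multiple Range Statistic.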

[4] = test system: Rattus norvegicus; experiment: ACh released compared with baseline (100%) in rat striatum after iv administration (0-2 h,10 mg/kg, 20% HPbetaCD) using microdialysis assay; format: functional
[5] = test system: Rattus norvegicus; experiment: Orally active dose in passive avoidance response (PAR); inactive; format: functional, organism-based
Procedure, shortened: (§1)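 Rat passive avoidance response, a reference-memory cognitive paradigm, with oral dosing. The value is the orally active dose in mg/kg, defined as a significant change in latency over vehicle (4% MC), p < 0.05 by Dunnett's T test, n = 36.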

[6] = test system: Rattus norvegicus; experiment: Orally active dose in passive avoidance response (PAR); format: functional; procedure, shortened: as §1
[7] = Area under curve (high throughput single measurement) after peroral administration (10 mg/kg, 0-6 hr) in rat was determined; settings: in vivo, po

| Ki [1] | SMILES | Activity [3] | further results |
| --- | --- | --- | --- |
| 32 nM | CC(=C1CCN(C2CCN(C(=O)c3cccc(C)c3N)CC2)CC1)c1ccc(S(=O)(=O)C(C)C)cc1 |  | Activity [2]: 80% |
| 9.6 nM | CC(=C1CCN(C2CCN(C(=O)c3ccc(F)c4ccccc34)CC2)CC1)c1ccc(S(=O)(=O)C(C)C)cc1 |  | Activity [2]: 74% |
|  | CC(C)Sc1ccc(CC2CCN(C3CCN(C(=O)c4cccc5ccccc45)CC3)CC2)cc1 | 110% | Activity [4]: 210%; Activity [5]: inactive |
| 221 nM | CC(C)S(=O)(=O)c1ccc(CC2CCN(C3CCN(C(=O)c4ccc(F)c5ccccc45)CC3)CC2)cc1 |  |  |
|  | COc1ccc(S(=O)(=O)c2ccc(C3(C4CCN(C5CCN(C(=O)c6ccc(F)c7ccccc67)CC5)CC4)OCCO3)cc2)cc1 | 180% | PAR [6]: 0.1 mg/kg |
| 1.3 nM | CC(=C1CCN(C2CCN(C(=O)c3ccc(F)c4ccccc34)CC2)CC1)c1ccc([S+]([O-])C(C)C)cc1 (single isomer, unassigned; (+)) | 179% |  |
| 0.89 nM | CC(=C1CCN(C2CCN(C(=O)c3cccc(C)c3N)CC2)CC1)c1ccc([S+]([O-])C(C)C)cc1 (single isomer, unassigned; (+)) | 225% | PAR [6]: 0.0001 mg/kg |
| 2.4 nM | CC(=C1CCN(C2CCN(C(=O)c3ccc(F)c4ccccc34)CC2)CC1)c1ccc([S+]([O-])C(C)C)cc1 (single isomer, unassigned; (-)) | 155% |  |
| 12 nM | CC(=C1CCN(C2CCN(C(=O)c3cccc(C)c3N)CC2)CC1)c1ccc([S+]([O-])C(C)C)cc1 (single isomer, unassigned; (-)) |  |  |
| 2.7 nM | CC(=C1CCN(C2CCN(C(=O)c3ccc(F)c4ccccc34)CC2)CC1)c1ccc([S+]([O-])C(C)C)cc1 (stereo in doubt; 13) [listing 1 of 2 here] |  |  |
|  | CC(=C1CCN(C2CCN(C(=O)c3ccc(F)c4ccccc34)CC2)CC1)c1ccc([S+]([O-])C(C)C)cc1 (stereo in doubt; 13) [listing 2 of 2 here] |  | Activity [2]: 66% |
| 6.6 nM | CC(=C1CCN(C2CCN(C(=O)c3cccc(C)c3N)CC2)CC1)c1ccc([S+]([O-])C(C)C)cc1 (stereo in doubt; 14) [listing 1 of 2 here] |  |  |
|  | CC(=C1CCN(C2CCN(C(=O)c3cccc(C)c3N)CC2)CC1)c1ccc([S+]([O-])C(C)C)cc1 (stereo in doubt; 14) [listing 2 of 2 here] |  | Activity [2]: 64% |
|  | Cc1cccc(C(=O)N2CCC(N3CCC(Cc4ccc(S(=O)(=O)c5cccc(Cl)c5)cc4)CC3)CC2)c1N [SCH-211803] | 180% | PAR [6]: 0.001 mg/kg; AUC at 6 h [7]: 908 ng·h/mL |
